{
  "source": "ChEMBL document CHEMBL1127606",
  "about": "“HIV-1 reverse transcriptase inhibitor design using artificial neural networks” (1994)",
  "key": {"[1]": {"molecular_target": "Human immunodeficiency virus type 1 reverse transcriptase (Human immunodeficiency virus 1) (UniProt Q72547)", "assay": "Inhibition of HIV-1 reverse transcriptase; - = inactive"}, "[2]": {"tested_on": "MT4", "assay": "Number of infected cells at 10e-5 concentration of compound was tested on MT-4 cells infected by […]", "format": "functional, Homo sapiens", "how_it_was_run": "(§1)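 Infected-cell count: HIV-1 (H9/IIIB-derived fluid, 0.05–0.1 log10 EPCD50 per cell) was used to infect MT-4 lymphocytes, which were then grown 7 days with compound at 10^-4 or 10^-5 M. Cells expressing viral antigens on their surface membranes were scored by indirect immunofluorescence with anti-HIV-1 antibodies, as % of cells.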"}, "[3]": {"tested_on": "MT4", "assay": "Antigen p24 content in culture fluid at 10e-5 concentration of compound was tested on MT-4 cells infected by […]", "format": "functional, Homo sapiens", "how_it_was_run": "(§2)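 p24 assay: MT-4 cultures were infected with HIV-1 from chronically infected H9/IIIB cultures (0.05–0.1 log10 EPCD50 per cell) and held 7 days with compound at 10^-4 or 10^-5 M. Virus production was measured as p24 antigen in culture fluid by immunoenzymatic assay, in ng/mL.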"}, "[4]": {"tested_on": "MT4", "assay": "RT activity in culture fluid at 10e-5 concentration of compound was tested on MT-4 cells infected by […]", "format": "cell-based", "how_it_was_run": "(§3)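 RT assay: infected MT-4 cells (H9/IIIB-derived HIV-1, 0.05–0.1 log10 EPCD50 per cell) were cultured 7 days with compound at 10^-4 or 10^-5 M. Reverse transcriptase activity in the culture fluid was measured and expressed as % of untreated infected control.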"}, "[5]": {"tested_on": "MT4", "assay": "Cytotoxic concentration for 50% death of uninfected MT-4 cell culture"}, "[6]": {"tested_on": "MT4", "assay": "Content of viable cells at 10e-4 concentration of compound was tested on MT-4 cells infected by […]", "format": "functional, Homo sapiens", "how_it_was_run": "(§4)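 Anti-HIV viable-cell assay: MT-4 lymphocytes infected with cell-free fluid from chronically HIV-1-infected H9/IIIB cultures at 0.05–0.1 log10 EPCD50 per cell. They were cultured 7 days with compound at 10^-4 or 10^-5 M. Viable cells were counted by 0.25% trypan blue exclusion and reported as % viable cells.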"}, "[7]": {"tested_on": "MT4", "assay": "Antigen p24 content in culture fluid at 10e-4 concentration of compound was tested on MT-4 cells infected by […]", "format": "functional, Homo sapiens", "how_it_was_run": "as §2"}, "[8]": {"tested_on": "MT4", "assay": "Number of infected cells at 10e-4 concentration of compound was tested on MT-4 cells infected by […]", "format": "functional, Homo sapiens", "how_it_was_run": "as §1"}, "[9]": {"tested_on": "MT4", "assay": "RT activity in culture fluid at 10e-4 concentration of compound was tested on MT-4 cells infected by […]", "format": "cell-based", "how_it_was_run": "as §3"}, "[10]": {"tested_on": "MT4", "assay": "Content of viable cells at 10e-5 concentration of compound was tested on MT-4 cells infected by […]", "format": "functional, Homo sapiens", "how_it_was_run": "as §4"}, "[11]": {"tested_on": "MT4", "assay": "Cytotoxic concentration for 50% death of MT-4 cell culture infected by HIV-1/ IIIB", "format": "functional, Homo sapiens"}},
  "note": "Active and inactive are the calls of the source. The calls are words filed in the database; no cut-off is given here.",
  "data": [
    {"smiles": "COC(=O)C(Cc1ccccc1)NP(=O)(NC(Cc1ccccc1)C(=O)OC)OCC1OC(n2cc(C)c(=O)[nH]c2=O)CC1F", "note": "(stereo unspecified)", "values": [
      {"measurement": "Activity", "setting": "[1]", "value": "inactive"}
    ]},
    {"smiles": "Cc1cn([C@@H]2O[C@H](CO)C=C2F)c(=O)[nH]c1=O", "values": [
      {"measurement": "Activity", "setting": "[1]", "value": "inactive"}
    ]},
    {"smiles": "O=c1ccn(C2OC(CO)C=C2F)c(=O)[nH]1", "note": "(stereo unspecified)", "values": [
      {"measurement": "Activity", "setting": "[1]", "value": "inactive"}
    ]},
    {"smiles": "Cc1cn([C@@H]2C=C[C@@H](N=[N+]=[N-])[C@@H](CO)O2)c(=O)[nH]c1=O", "values": [
      {"measurement": "Activity", "setting": "[1]", "value": "inactive"}
    ]},
    {"smiles": "CC(=O)O[C@H]1C=C[C@H](n2cc(C)c(=O)[nH]c2=O)O[C@@H]1CO", "values": [
      {"measurement": "Activity", "setting": "[1]", "value": "inactive"}
    ]},
    {"smiles": "COC(=O)C(NP(=O)(OCC1OC(n2cc(C)c(=O)[nH]c2=O)CC1F)OCC(Cl)(Cl)Cl)C(C)C", "note": "(stereo unspecified)", "values": [
      {"measurement": "Activity", "setting": "[1]", "value": "inactive"}
    ]},
    {"smiles": "Cc1cn(C2C=C[C@@H](N=[N+]=[N-])CO2)c(=O)[nH]c1=O", "note": "(single isomer, unassigned)", "values": [
      {"measurement": "Activity", "setting": "[1]", "value": "inactive"}
    ]},
    {"smiles": "CC(=O)N[C@@H]1C=C[C@@H](n2cc(C)c(=O)[nH]c2=O)OC1", "values": [
      {"measurement": "Activity", "setting": "[1]", "value": "inactive"}
    ]},
    {"smiles": "Cc1cn(C2C=C[C@@H](O)[C@@H](CO)O2)c(=O)[nH]c1=O", "note": "(single isomer, unassigned)", "values": [
      {"measurement": "Activity", "setting": "[1]", "value": "inactive"}
    ]},
    {"smiles": "CC(=O)OC[C@H]1O[C@H](n2cc(C)c(=O)[nH]c2=O)C=C[C@@H]1OC(C)=O", "values": [
      {"measurement": "Activity", "setting": "[1]", "value": "inactive"}
    ]},
    {"smiles": "Cc1cn([C@@H]2C=CC(O)CO2)c(=O)[nH]c1=O", "note": "(single isomer, unassigned)", "values": [
      {"measurement": "Activity", "setting": "[1]", "value": "inactive"}
    ]},
    {"smiles": "COC1=NC(CC(C)=O)N=C(OC)C1(CC(O)CO)[N+](=O)[O-]", "note": "(stereo unspecified)", "values": [
      {"measurement": "No. of infected cells", "setting": "[2]", "value": 12.6, "unit": "%"},
      {"measurement": "Antigen p24 content", "setting": "[3]", "value": 1.87, "unit": "ng/mL"},
      {"measurement": "RT activity", "setting": "[4]", "value": 82.5, "unit": "%"},
      {"measurement": "CTC50", "setting": "[5]", "value": 0.058, "unit": "M"},
      {"measurement": "Viable cells", "setting": "[6]", "value": 37.3, "unit": "%"},
      {"measurement": "Antigen p24 content", "setting": "[7]", "value": 1.92, "unit": "ng/mL"},
      {"measurement": "No. of infected cells", "setting": "[8]", "value": 19.7, "unit": "%"},
      {"measurement": "RT activity", "setting": "[9]", "value": 84.3, "unit": "%"},
      {"measurement": "Viable cells", "setting": "[10]", "value": 52.1, "unit": "%"}
    ]},
    {"smiles": "CC(=O)N[C@@H]1C=C[C@@H](n2cc(C)c(=O)[nH]c2=O)O[C@@H]1CO", "values": [
      {"measurement": "Activity", "setting": "[1]", "value": "inactive"}
    ]},
    {"smiles": "Cc1cn(C2C=C[C@H](O)[C@@H](CO)O2)c(=O)[nH]c1=O", "note": "(single isomer, unassigned)", "values": [
      {"measurement": "Activity", "setting": "[1]", "value": "inactive"}
    ]},
    {"smiles": "Cc1cn([C@@H]2O[C@H](CO)[C@@H](N=[N+]=[N-])[C@H]2F)c(=O)[nH]c1=O", "values": [
      {"measurement": "Activity", "setting": "[1]", "value": "inactive"}
    ]},
    {"smiles": "CCc1cc(CCN2C(=O)c3ccccc3C2=O)c(O)nc1C", "values": [
      {"measurement": "Activity", "setting": "[1]", "value": "inactive"}
    ]},
    {"smiles": "O=c1ccn(C2OC(CO)CC2F)c(=O)[nH]1", "note": "(stereo unspecified)", "values": [
      {"measurement": "Activity", "setting": "[1]", "value": "inactive"}
    ]},
    {"smiles": "O=c1ccn(C2OC(CO)C(F)C2F)c(=O)[nH]1", "note": "(stereo unspecified)", "values": [
      {"measurement": "Activity", "setting": "[1]", "value": "inactive"}
    ]},
    {"smiles": "Nc1nc(=O)n(C2OC(CO)CC2F)cc1F", "note": "(stereo unspecified)", "values": [
      {"measurement": "Activity", "setting": "[1]", "value": "inactive"}
    ]},
    {"smiles": "COC(=O)C(C)NP(=O)(OCC1OC(n2cc(C)c(=O)[nH]c2=O)CC1F)OCC(Cl)(Cl)Cl", "note": "(stereo unspecified)", "values": [
      {"measurement": "Activity", "setting": "[1]", "value": "inactive"}
    ]},
    {"smiles": "Cc1cn([C@@H]2O[C@H](CO)C[C@H]2F)c(=O)[nH]c1=O", "values": [
      {"measurement": "Activity", "setting": "[1]", "value": "inactive"}
    ]},
    {"smiles": "COc1nc(CC(C)=O)nc(OC)c1CC(O)CO", "note": "(stereo unspecified)", "values": [
      {"measurement": "CTC50", "setting": "[11]", "value": 78, "unit": "µM"}
    ]},
    {"smiles": "Cc1cn([C@H]2C=C[C@@H](N=[N+]=[N-])[C@@H](CO)O2)c(=O)[nH]c1=O", "values": [
      {"measurement": "Activity", "setting": "[1]", "value": "inactive"}
    ]},
    {"smiles": "CC(=O)N[C@@H]1C=C[C@H](n2cc(C)c(=O)[nH]c2=O)O[C@@H]1CO", "values": [
      {"measurement": "Activity", "setting": "[1]", "value": "inactive"}
    ]},
    {"smiles": "Cc1cn([C@H]2C[C@H](N=[N+]=[N-])[C@@H](CO)O2)c(=O)[nH]c1=O", "note": "[ZIDOVUDINE]", "values": [
      {"measurement": "No. of infected cells", "setting": "[2]", "value": 2.1, "unit": "%"},
      {"measurement": "Antigen p24 content", "setting": "[3]", "value": 0.68, "unit": "ng/mL"},
      {"measurement": "RT activity", "setting": "[4]", "value": 17, "unit": "%"},
      {"measurement": "CTC50", "setting": "[5]", "value": 0.0053, "unit": "M"},
      {"measurement": "Viable cells", "setting": "[6]", "value": 78.6, "unit": "%"},
      {"measurement": "Antigen p24 content", "setting": "[7]", "value": 0.82, "unit": "ng/mL"},
      {"measurement": "No. of infected cells", "setting": "[8]", "value": 2.9, "unit": "%"},
      {"measurement": "RT activity", "setting": "[9]", "value": 19.2, "unit": "%"},
      {"measurement": "Viable cells", "setting": "[10]", "value": 69.7, "unit": "%"}
    ]},
    {"smiles": "COC1=NC(OC)=C([N+](=O)[O-])C(CC(C)=O)N1CC(O)CO", "note": "(stereo unspecified)", "values": [
      {"measurement": "No. of infected cells", "setting": "[2]", "value": 2.8, "unit": "%"},
      {"measurement": "Antigen p24 content", "setting": "[3]", "value": 0.77, "unit": "ng/mL"},
      {"measurement": "RT activity", "setting": "[4]", "value": 18.7, "unit": "%"},
      {"measurement": "CTC50", "setting": "[5]", "value": 0.0466, "unit": "M"},
      {"measurement": "Viable cells", "setting": "[6]", "value": 85.1, "unit": "%"},
      {"measurement": "Antigen p24 content", "setting": "[7]", "value": 0.87, "unit": "ng/mL"},
      {"measurement": "No. of infected cells", "setting": "[8]", "value": 3.6, "unit": "%"},
      {"measurement": "RT activity", "setting": "[9]", "value": 20.9, "unit": "%"},
      {"measurement": "Viable cells", "setting": "[10]", "value": 83.2, "unit": "%"}
    ]},
    {"smiles": "CC(=O)O[C@H]1C=C[C@@H](n2cc(C)c(=O)[nH]c2=O)OC1", "values": [
      {"measurement": "Activity", "setting": "[1]", "value": "inactive"}
    ]}
  ]
}
